Measured values from ChEMBL document CHEMBL3112486, “Novel class of benzoic acid ester derivatives as potent PDE4 inhibitors for inhaled administration in the treatment of respiratory diseases” (J Med Chem, 2014).
Calls of active or inactive are those of the source. No cut-off for these calls is given here.

What was measured:
[1] = biological target: T1, cGMP-dependent 3',5'-cyclic phosphodiesterase (Homo sapiens, UniProt O00408); assay: Inhibition of human platelet PDE2 at 10 uM
Phosphodiesterase 3 [2] = biological target: T2, Phosphodiesterase 3 (Homo sapiens, UniProt Q14432+Q13370); assay: Inhibition of human platelet PDE3 at 10 uM
Phosphodiesterase 4 [3] = biological target: T3, Phosphodiesterase 4 (Homo sapiens, UniProt P27815+Q08499+Q07343+Q08493); assay: Inhibition of PDE4 isolated from human U937 cells assessed as […] by LANCE assay; assay type: cell-free; details: u-937
[4] = biological target: cGMP-specific 3',5'-cyclic phosphodiesterase PDE5 (Homo sapiens) (UniProt O76074); assay: Inhibition of human platelet PDE5 at 10 uM
Cavia porcellus [5] = assay: Inhibition of ovalbumin-induced lung eosinophilia in Dunkin-Hartley guinea pig at 0.3 umol/kg administered intratracheally 2 hrs before ovalbumin challenge; assay type: functional; details: inhaled or nasal
Procedure, shortened: (§1)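 Sensitized guinea pigs challenged on day 20 after first sensitization with a 1 h aerosol of OVA (10 μg/mL in saline); sham group received saline aerosol. Compound given intratracheally as a dry powder formulation 2 h or 24 h before challenge. Read-out was airway/lung eosinophil influx.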

[6] = n-Octanol-buffer partition coefficient, log D of the compound at pH 7.4 by shake-flask method
Cavia porcellus [7] = assay: Inhibition of ovalbumin-induced lung eosinophilia in Dunkin-Hartley guinea pig at 0.01 to 3 umol/kg administered intratracheally 24 hrs before ovalbumin challenge; assay type: functional, organism-based; procedure, shortened: as §1
Cavia porcellus [8] = assay: Inhibition of ovalbumin-induced lung eosinophilia in Dunkin-Hartley guinea pig at 3 umol/kg administered intratracheally 2 hrs before ovalbumin challenge; assay type: functional; details: inhaled or nasal; procedure, shortened: as §1
Cavia porcellus [9] = assay: Inhibition of ovalbumin-induced lung eosinophilia in Dunkin-Hartley guinea pig at 1 umol/kg administered intratracheally 2 hrs before ovalbumin challenge; assay type: functional; details: inhaled or nasal; procedure, shortened: as §1
Cavia porcellus [10] = assay: Inhibition of ovalbumin-induced lung eosinophilia in Dunkin-Hartley guinea pig at 0.1 umol/kg administered intratracheally 2 hrs before ovalbumin challenge; assay type: functional; details: inhaled or nasal; procedure, shortened: as §1
Cavia porcellus [11] = assay: Inhibition of ovalbumin-induced lung eosinophilia in Dunkin-Hartley guinea pig administered intratracheally 2 hrs before ovalbumin challenge; assay type: functional; procedure, shortened: as §1
[12] = Permeability across apical to basolateral side in human Calu3 cells at 1.5 to 7 uM up to 120 mins by LC-MS/MS analysis; assay type: ADME, cell-based; details: calu-3, 2 h
Procedure, shortened: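 Calu-3 cells grown on Transwell filters in MEM at 37 °C, 5% CO2, for 3 days plus a further 11–27 days until confluent. Compound added apically at 1.5, 3.5 and 7 μM. Receiver compartment sampled at 0, 30, 60, 90, 120 min; quantified by LC−MS/MS.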

[13] = Metabolic stability in lung parenchyma of COPD patients under hydrolytic/proteolytic condition; assay type: ADME, tissue-based; details: human
[14] = Metabolic stability in human plasma assessed as compound remaining at 5 uM after 1 hr by LC-MS/MS analysis; assay type: ADME, cell-free; details: read-out: Stability
Procedure, shortened: (§2)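 Compound from 5 mM DMSO stock added to plasma at 5 μM final and incubated at 37 °C up to 120 min. Aliquots taken at 0, 15, 30, 60, 90, 120 min and quenched with 2 volumes of chilled acetonitrile, then centrifuged.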

[15] = Metabolic stability in rat plasma assessed as compound remaining at 5 uM after 1 hr by LC-MS/MS analysis; assay type: ADME, cell-free; details: read-out: Stability; procedure, shortened: as §2
[16] = Half life in human lung slices at 1 uM after 2 hrs by LC-MS/MS analysis; assay type: ADME, tissue-based
Procedure, shortened: (§3)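 Fresh lung slices preincubated 1 h at 37 °C under 95% O2/5% CO2 in DMEM/F12 with 10% FCS, then incubated with compound at 1 μM in MEM-Earle without phenol red for up to 2 h. Three replicates for human slices, four for rat. Compound measured by LC−MS/MS at 0, 20, 40, 60, 90, 120 min; testosterone (n = 2) checked slice viability.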

[17] = Half life in rat lung slices at 1 uM after 2 hrs by LC-MS/MS analysis; assay type: ADME, tissue-based; procedure, shortened: as §3
Cavia porcellus [18] = assay: Inhibition of ovalbumin-induced lung eosinophilia in Dunkin-Hartley guinea pig at 0.01 umol/kg administered intratracheally 2 hrs before ovalbumin challenge; assay type: functional; details: inhaled or nasal; procedure, shortened: as §1
U-937 [19] = assay: Selectivity ratio of IC50 for bovine retina PDE6 to IC50 for PDE4 isolated from human U937 cells; assay type: cell-based
Procedure, shortened: (§4)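 PDE1 from bovine brain, PDE6 from bovine retina, PDE2/3/5 from human platelets. Each was tested in a radiometric two-step assay at five concentrations, in duplicate, starting at 30 μM with 1:10 serial dilution and 1% DMSO. […] Ratio = PDEx IC50 / PDE4 IC50.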

U-937 [20] = assay: Selectivity ratio of IC50 for human platelet PDE5 to IC50 for PDE4 isolated from human U937 cells; assay type: cell-based; procedure, shortened: as §4
U-937 [21] = assay: Selectivity ratio of IC50 for human platelet PDE3 to IC50 for PDE4 isolated from human U937 cells; assay type: cell-based; procedure, shortened: as §4
U-937 [22] = assay: Selectivity ratio of IC50 for human platelet PDE2 to IC50 for PDE4 isolated from human U937 cells; assay type: cell-based; procedure, shortened: as §4
[23] = biological target: T1, cGMP-dependent 3',5'-cyclic phosphodiesterase; assay: Inhibition of human platelet PDE2
Procedure, shortened: (§5)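 Radiometric two-step assay (modified Thompson–Appleman). PDE1 from bovine brain; PDE2, PDE3, PDE5 from human platelets; PDE6 from bovine retina. Compound tested in duplicate at five concentrations, starting at 30 μM with 1:10 serial dilution, 1% final DMSO.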

Phosphodiesterase 3 [24] = biological target: T2, Phosphodiesterase 3; assay: Inhibition of human platelet PDE3; procedure, shortened: as §5
[25] = Inhibition of bovine brain PDE1; design: species or system Bos taurus; procedure, shortened: as §5
[26] = Apparent permeability across human Caco2 cells at 10 uM after 2 hrs by LC-MS/MS analysis; assay type: ADME, cell-based; details: Caco-2
Procedure, shortened: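 Caco-2 cells cultured 24 h, then switched to enterocyte differentiation medium for 3 days to form monolayers. Test compound 10 μM in DMEM (1% DMSO) added apically; apical pH 6.5, basolateral pH 7.4. After 2 h at 37 °C, apical, basolateral and starting solutions quantified by LC−MS/MS. Papp (nm/s) = flux/initial donor concentration; caffeine and cimetidine run as references.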

[27] = Inhibition of bovine retina PDE6; design: species or system Bos taurus; procedure, shortened: as §5
[28] = Half life in human lung S9 fraction; assay type: ADME, tissue-based
Procedure, shortened: (§6)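 Lung S9 fraction (0.5 mg protein/mL) incubated in duplicate with compound at 1 μM in Dulbecco's buffer pH 7.4, 37 °C, with 1 mM NADPH. Samples taken at 0, 15, 30, 60 min and quenched in ice-cold acetonitrile; unchanged compound measured by LC−MS/MS. Controls were no-NADPH and buffer-only incubations; 7-ethoxyresorufin 1 μM served as phase I positive control.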

[29] = Plasma protein binding in human at 5 uM after 5 hrs by LC-MS/MS analysis; assay type: ADME, cell-free; details: read-out: PPB (converted)
Procedure, shortened: (§7)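 Equilibrium dialysis: plasma spiked at 5 μM (from 500 μM stock) dialysed against phosphate buffer pH 7.4 for 5 h at 37 °C with slow rotation. Samples extracted with ACN/MeOH containing verapamil internal standard, centrifuged, and analysed by LC−MS/MS.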

[30] = Metabolic stability in human lung S9 fraction assessed as compound remaining at 1 uM after 1 hr by LC-MS/MS analysis; assay type: ADME; details: read-out: Stability; procedure, shortened: as §6
[31] = Half life in rat lung S9 fraction; assay type: ADME, tissue-based; procedure, shortened: as §6
U-937 [32] = assay: Selectivity ratio of IC50 for bovine brain PDE1 to IC50 for PDE4 isolated from human U937 cells; assay type: cell-based; procedure, shortened: as §4
[33] = Metabolic stability in rat lung S9 fraction assessed as compound remaining at 1 uM after 1 hr by LC-MS/MS analysis; assay type: ADME; details: read-out: Stability; procedure, shortened: as §6
[34] = Plasma protein binding in rat at 5 uM after 5 hrs by LC-MS/MS analysis; assay type: ADME, cell-free; details: read-out: PPB (converted); procedure, shortened: as §7
Phosphodiesterase 4 [35] = biological target: T3, Phosphodiesterase 4; assay: Inhibition of PDE4 activity in human PBMC assessed as inhibition of LPS-induced TNFalpha release after 18 hrs by ELISA
Procedure, shortened: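 Human PBMCs plated at 10^5 cells/well in RPMI 1640 without phenol red plus 10% FBS, at 37 °C, 5% CO2. Compound added at 10^-15 to 10^-6 M (final DMSO 0.2%), with E. coli LPS at 3 ng/mL final, for 18 h. TNFα in supernatant measured by paired-antibody ELISA. IC50 from four-parameter logistic nonlinear regression, reported with 95% confidence intervals.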

[36] = biological target: 3',5'-cyclic-AMP phosphodiesterase 4D (Homo sapiens) (UniProt Q08499); details: Sf9
Sequence of 3',5'-cyclic-AMP phosphodiesterase 4D (Homo sapiens) (Q08499 whole entry): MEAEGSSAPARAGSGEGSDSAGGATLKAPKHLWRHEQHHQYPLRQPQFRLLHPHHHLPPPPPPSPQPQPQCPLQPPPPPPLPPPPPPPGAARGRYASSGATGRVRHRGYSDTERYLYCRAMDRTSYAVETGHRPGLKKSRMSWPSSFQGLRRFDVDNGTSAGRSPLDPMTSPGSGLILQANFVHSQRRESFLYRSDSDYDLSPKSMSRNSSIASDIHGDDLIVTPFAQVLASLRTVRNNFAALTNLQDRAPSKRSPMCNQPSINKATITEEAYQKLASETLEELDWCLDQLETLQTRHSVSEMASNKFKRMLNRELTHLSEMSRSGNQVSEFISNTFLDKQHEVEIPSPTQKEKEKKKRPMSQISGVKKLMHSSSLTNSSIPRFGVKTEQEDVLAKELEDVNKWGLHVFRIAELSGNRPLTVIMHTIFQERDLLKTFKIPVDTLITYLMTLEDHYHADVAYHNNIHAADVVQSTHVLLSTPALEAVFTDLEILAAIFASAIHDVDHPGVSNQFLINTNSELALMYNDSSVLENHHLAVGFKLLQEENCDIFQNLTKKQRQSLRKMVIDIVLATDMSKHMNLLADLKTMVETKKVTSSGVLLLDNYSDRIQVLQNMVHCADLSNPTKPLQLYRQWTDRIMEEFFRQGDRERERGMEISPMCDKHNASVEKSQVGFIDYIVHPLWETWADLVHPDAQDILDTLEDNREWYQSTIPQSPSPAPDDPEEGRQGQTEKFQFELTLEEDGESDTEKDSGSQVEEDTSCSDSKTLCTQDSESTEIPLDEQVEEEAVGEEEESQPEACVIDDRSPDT

[37] = biological target: 3',5'-cyclic-AMP phosphodiesterase 4B (Homo sapiens) (UniProt Q07343); details: Sf9
Sequence of 3',5'-cyclic-AMP phosphodiesterase 4B (Homo sapiens) (Q07343 whole entry): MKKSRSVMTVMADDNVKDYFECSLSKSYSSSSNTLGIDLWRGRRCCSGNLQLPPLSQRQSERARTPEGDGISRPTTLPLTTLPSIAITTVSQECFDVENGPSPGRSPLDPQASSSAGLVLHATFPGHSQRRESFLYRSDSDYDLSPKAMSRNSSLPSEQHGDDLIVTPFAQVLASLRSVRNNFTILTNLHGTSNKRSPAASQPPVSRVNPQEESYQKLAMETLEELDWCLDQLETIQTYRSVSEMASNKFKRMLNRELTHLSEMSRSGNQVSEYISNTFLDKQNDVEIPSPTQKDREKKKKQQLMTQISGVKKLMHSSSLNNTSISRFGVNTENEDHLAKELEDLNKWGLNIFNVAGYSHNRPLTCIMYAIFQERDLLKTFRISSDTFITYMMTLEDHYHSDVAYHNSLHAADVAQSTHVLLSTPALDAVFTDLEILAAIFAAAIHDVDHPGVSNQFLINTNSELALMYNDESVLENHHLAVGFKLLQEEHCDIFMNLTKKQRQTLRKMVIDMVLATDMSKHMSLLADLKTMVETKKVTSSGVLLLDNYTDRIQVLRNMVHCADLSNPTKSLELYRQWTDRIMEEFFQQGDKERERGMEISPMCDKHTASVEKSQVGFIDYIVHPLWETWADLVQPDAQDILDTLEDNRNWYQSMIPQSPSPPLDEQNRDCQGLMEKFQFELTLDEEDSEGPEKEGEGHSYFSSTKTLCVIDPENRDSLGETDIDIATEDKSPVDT

T1 sequence (O00408 whole entry): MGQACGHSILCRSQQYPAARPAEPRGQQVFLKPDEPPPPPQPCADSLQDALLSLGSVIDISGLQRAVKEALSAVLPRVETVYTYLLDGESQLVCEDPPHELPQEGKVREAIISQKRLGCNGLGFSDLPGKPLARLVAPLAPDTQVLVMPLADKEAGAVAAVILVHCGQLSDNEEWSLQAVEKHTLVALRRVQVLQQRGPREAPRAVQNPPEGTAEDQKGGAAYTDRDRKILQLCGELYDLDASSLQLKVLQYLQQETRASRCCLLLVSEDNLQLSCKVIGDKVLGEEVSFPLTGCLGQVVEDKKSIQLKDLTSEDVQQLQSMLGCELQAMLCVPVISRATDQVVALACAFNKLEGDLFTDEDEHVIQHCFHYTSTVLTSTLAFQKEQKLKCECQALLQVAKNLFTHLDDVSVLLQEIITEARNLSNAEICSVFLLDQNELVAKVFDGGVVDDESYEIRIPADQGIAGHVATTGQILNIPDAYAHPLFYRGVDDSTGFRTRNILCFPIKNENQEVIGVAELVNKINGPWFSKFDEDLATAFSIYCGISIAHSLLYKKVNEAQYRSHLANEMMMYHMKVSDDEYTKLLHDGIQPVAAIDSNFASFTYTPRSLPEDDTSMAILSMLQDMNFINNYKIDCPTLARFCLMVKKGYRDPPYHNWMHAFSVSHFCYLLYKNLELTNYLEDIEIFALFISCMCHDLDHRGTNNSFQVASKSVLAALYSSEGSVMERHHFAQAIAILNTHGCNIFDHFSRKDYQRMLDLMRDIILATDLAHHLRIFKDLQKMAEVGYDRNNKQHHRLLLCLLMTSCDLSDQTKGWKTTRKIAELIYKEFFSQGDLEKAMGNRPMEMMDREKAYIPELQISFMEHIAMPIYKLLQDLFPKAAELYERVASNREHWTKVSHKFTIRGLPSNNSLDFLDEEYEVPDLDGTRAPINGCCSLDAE

Question: Which inhibition [1] does the source give for `O=C(OC(Cc1c(Cl)cncc1Cl)c1ccc(OC(F)F)c(OCC2CC2)c1)c1ccc(OC(F)F)c(OCC2CC2)c1` (racemic) here?
Answer: 0%

Question: And the inhibition (Phosphodiesterase 3 [2])?
Answer: 18%

Question: And the IC50 (Phosphodiesterase 4 [3])?
Answer: 3.45 nM

Question: What about the inhibition [4] of the same molecule?
Answer: 58%

Question: Which inhibition in vivo at 0.3 µmol/kg (Cavia porcellus [5]) does the source give for `C[C@@H]1C[C@H]2[C@@H]3C[C@H](F)C4=CC(=O)C=C[C@]4(C)[C@@]3(F)[C@@H](O)C[C@]2(C)[C@@]1(OC(=O)c1ccco1)C(=O)SCF` [FLUTICASONE FUROATE] here?
Answer: 90%

Question: What about the logD [6] of the same molecule?
Answer: 4.43

Question: Which inhibition (Cavia porcellus [7]) does the source give for `CS(=O)(=O)Nc1ccc(C(=O)O[C@@H](Cc2c(Cl)c[n+]([O-])cc2Cl)c2ccc(OC(F)F)c(OCC3CC3)c2)cc1OCC1CC1` here?
Answer: Active

Question: And the inhibition in vivo at 3 µmol/kg (Cavia porcellus [8])?
Answer: 100%

Question: What about the inhibition in vivo at 1 µmol/kg (Cavia porcellus [9]) of the same molecule?
Answer: 83%

Question: What about the inhibition in vivo at 0.1 µmol/kg (Cavia porcellus [10]) of the same molecule?
Answer: 66%

Question: What about the inhibition (Cavia porcellus [11]) of the same molecule?
Answer: Dose-dependent effect

Question: And the ED50 (Cavia porcellus [11]; inhaled or nasal)?
Answer: 0.016 µmol/kg

Question: What about the permeability [12] of the same molecule?
Answer: impermeable

Question: And the Stability [13]?
Answer: Stable

Question: What about the remaining at 1 h, 5 µM [14] of the same molecule?
Answer: 100%

Question: And the remaining at 1 h, 5 µM [15]?
Answer: 100%

Question: What about the half-life at 1 µM [16] of the same molecule?
Answer: 3.95 h

Question: And the half-life at 1 µM [17]?
Answer: 2.87 h

Question: And the inhibition in vivo at 0.01 µmol/kg (Cavia porcellus [18])?
Answer: 47%

Question: And the Ratio IC50 (U-937 [19])?
Answer: > 20000

Question: And the Ratio IC50 (U-937 [20])?
Answer: > 20000

Question: And the Ratio IC50 (U-937 [21])?
Answer: > 20000

Question: What about the Ratio IC50 (U-937 [22]) of the same molecule?
Answer: > 20000

Question: And the IC50 [23]?
Answer: > 1000 nM

Question: What about the IC50 (Phosphodiesterase 3 [24]) of the same molecule?
Answer: > 1000 nM

Question: And the IC50 [25]?
Answer: > 1000 nM

Question: And the Papp at 2 h, 10 µM [26]?
Answer: < 1 ×10⁻⁶ cm/s

Question: And the IC50 [27]?
Answer: > 1000 nM

Question: What about the half-life [28] of the same molecule?
Answer: > 4.67 h

Question: And the fraction unbound at 5 h, 5 µM [29]?
Answer: 0.0002

Question: And the remaining at 1 h, 1 µM [30]?
Answer: 100%

Question: And the half-life [31]?
Answer: 3.15 h

Question: What about the Ratio IC50 (U-937 [32]) of the same molecule?
Answer: > 20000

Question: What about the remaining at 1 h, 1 µM [33] of the same molecule?
Answer: 88%

Question: What about the fraction unbound at 5 h, 5 µM [34] of the same molecule?
Answer: 0.008

Question: What about the logD [6] of the same molecule?
Answer: 4.48

Question: What about the IC50 (Phosphodiesterase 4 [35]) of the same molecule?
Answer: 0.06 nM

Question: What about the IC50 (Phosphodiesterase 4 [3]) of the same molecule?
Answer: 0.04 nM

Question: And the T1/2 [36]?
Answer: > 20 h

Question: And the T1/2 [37]?
Answer: > 20 h
